High-throughput results deposited in PubChem by several laboratories.
The list is not random: actives were taken first. Their share in the collection is about 1.6%.
proCasp3 act = activates human procaspase-3; activation, % at 8.5 µM; P42574; AID 463141; 330,000 tested, 0.11% active; recombinant procaspase-3 D3A, Ac-DEVD-pNA absorbance 405 nm;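 active = activation above the mean of all tested compounds plus 3 SD, cut at about 21% in these data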
Target sequence (P42574 whole entry D9A/D28A/D175A): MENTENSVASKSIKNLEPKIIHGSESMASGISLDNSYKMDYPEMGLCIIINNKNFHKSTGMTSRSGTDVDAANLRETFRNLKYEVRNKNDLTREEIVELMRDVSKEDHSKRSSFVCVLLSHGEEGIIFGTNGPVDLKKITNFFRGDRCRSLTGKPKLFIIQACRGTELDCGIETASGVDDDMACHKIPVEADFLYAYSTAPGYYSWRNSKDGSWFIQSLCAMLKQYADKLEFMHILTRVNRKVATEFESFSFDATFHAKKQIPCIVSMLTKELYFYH
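System: Procaspase-3 D3A mutant. Medium: Zinc-free 300 mM NaCl, 50 mM HEPES, 0.01% Triton X-100. Schedule: 1 h preincubation plus 2 h reaction at 25 °C. Measured by: 405 nm absorbance of p-nitroaniline, reads at 0 and 120 min. Read-out: percent activation relative to control range.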
Neddylation inh = cullin neddylation inhibition; P61081+Q13564; TR-FRET cullin neddylation, biochemical; calls only at 25 µM; 360,000 tested, 0.58% active; in the data active = inhibition above about 36%
proCasp7 act = counter-screen: procaspase-7 (human) activation; recombinant procaspase-7, Ac-DEVD-pNA absorbance 405 nm; D23A/D198A/D206A triple mutant, cannot self-cleave; scale: DMSO 0, 5 µM enzyme 100; P55210; AID 463210; activation, % at 8.5 µM; 330,000 tested, 0.093% active;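 active = percent activation above the screen-wide mean plus 3 SD, cut at about 25% in these data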
Target sequence (P55210 whole entry D23A/D198A/D206A): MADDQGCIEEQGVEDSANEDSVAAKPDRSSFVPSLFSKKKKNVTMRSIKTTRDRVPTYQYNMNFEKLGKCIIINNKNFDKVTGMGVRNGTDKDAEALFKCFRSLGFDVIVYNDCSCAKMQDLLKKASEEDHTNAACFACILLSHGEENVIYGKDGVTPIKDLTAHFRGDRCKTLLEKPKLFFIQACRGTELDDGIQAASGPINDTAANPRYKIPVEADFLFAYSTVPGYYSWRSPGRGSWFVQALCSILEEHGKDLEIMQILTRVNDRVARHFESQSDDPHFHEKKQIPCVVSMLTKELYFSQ
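signal = Epi-absorbance of released pNA at 405 nm, two timepoints | assay system = Uncleavable procaspase-7 mutant enzyme | reagent = Ac-DEVD-pNA substrate, 400 µM as added | times = 1 h enzyme–compound preincubation and 2 h substrate reaction, both 25 °C | benchmarks = low DMSO alone, high DMSO plus 5 µM PC-7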
proKLK7 act = proKLK7 (human) activation, primary screen | purified proKLK7, EDANS-DABCYL substrate fluorescence; 100% is mature enzyme control, 0% vehicle | 370,000 tested, 0.9% active | P49862 | activation, % at 7 µM;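 active = activation above the mean of all tested compounds plus 3 SD, computed per campaign excluding outliers beyond control limits, cut at about 13% in these data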
KLK7 act conf = proKLK7 activation, confirmation. activation, % at 7 µM. shares compounds with proKLK7 act. 3,200 tested, 68% active. purified proKLK7, EDANS-DABCYL substrate fluorescence; scaled: vehicle 0, mature enzyme 100;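 active = activation, as change over the incubation, above the mean of all tested compounds plus 3 SD, cut at about 13% in these data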
EDANS interfere = fluorescence interference counter-screen for KLK7 activators; EDANS-DABCYL substrate fluorescence interference, no enzyme, 4 h; solvent 0%, active enzyme control 100%; 3,200 tested, 80% active; AID 686952; activation, % at 7 µM; shares compounds with proKLK7 act;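 active = activation above the all-compound mean plus 3 SD, ignoring values outside control-based bounds, cut at about 4.8% in these data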;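 note: value is the 4 h activation minus the activation read at time zero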
K7 EDANS ctr = optically interferes with EDANS-DABCYL fluorescence, kallikrein-7 activator counter-screen; shares compounds with proKLK7 act; EDANS-DABCYL peptide fluorescence interference, no enzyme; EC50, µM; 250 tested, 20% active; AID 720493;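 active = compounds that raise the fluorescence signal in this interference counterscreen, with EC50 at or below 10 µM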;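 note: intact quenched peptide substrate alone read at 355 nm excitation and 520 nm emission; signal is fluorescence gain from T0 to T4 after four hours at room temperature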
A number is an active result; 0 = inactive; - = no result given; ! = not active in a repeat.

SMILES	proCasp3 act	Neddylation inh	proCasp7 act	proKLK7 act	KLK7 act conf	EDANS interfere	others
Cn1c2ccccc2c2ncn(Cc3ccc(F)cc3)c(=O)c21	0	0	0	0	-	-
Cc1cc(N(C)Cc2ccccc2)nc2cc(O)ccc12	0	-	0	35	64	74
Cc1cc(C(=O)NNC(=O)c2sccc2C)c(C)o1	0	0	0	0	-	-
CN1C=CC2=C(C#N)C(N)C(C#N)(C#N)[C@H](c3ccccc3)[C@H]2C1 (stereo not given in full)	0	0	0	39	22	18	K7 EDANS ctr=0
COc1ccc(-n2nc(C(=O)NCC(=O)Nc3cc(OC)c(OC)c(OC)c3)c3ccccc3c2=O)cc1OC	0	0	0	42	66	66
O=C(NCc1ccco1)/C(=C/c1ccc(C(F)(F)F)cc1)c1nc2ccccc2[nH]1	0	-	0	61	84	96
COc1ccc(CC(=O)Nc2ccc(-c3cn4ccccc4n3)cc2)cc1OC	0	0	0	33	0	0
CC(C)(C)c1ccc(OC(=O)Nc2ccc(O)c(C(=O)O)c2)cc1	0	-	0	13	14	12
COc1ccccc1CC(NC(C)=O)C(=O)NC1CCN(C(=O)Nc2ccccc2F)CC1 (stereo not given)	0	0	0	0	-	-
CCc1cc(=O)oc2c3c(cc(OCC(=O)NCCC(=O)O)c12)OC(C)(C)CC3	0	-	0	33	76	82
CCc1ccc(CN(C)C(=O)CCc2nnc(COc3ccccc3)o2)cc1	0	0	0	0	-	-
O=C1c2ccccc2C2Cc3nnccc3CN12 (stereo not given)	-	-	-	0	-	-
COc1ccc2oc(-c3ccccc3)c(C(N)=O)c2c1	0	-	0	13	0	18
CSc1nsc2nc(=O)c(/C=C3\C(C)=Nc4ccc(C)cc43)c(N)n12	0	0	0	0	-	-
Cn1ccsc1=NC(=O)c1ccc(S(C)(=O)=O)c([N+](=O)[O-])c1	0	0	0	0	-	-
O=C1CCCC2=C1C(c1ccc(O)cc1)c1c(ccc3ccccc13)N2 (stereo not given)	0	-	0	20	0	0
O=S1(=O)CCN2C=C(Cl)C=C(Cl)C2=N1	0	-	0	25	33	29
Cc1cc(N2CCCC2)nc2ccc(NC(=S)NCCCOC(C)C)cc12	0	0	0	16	14	12	K7 EDANS ctr=0
CC[C@@H]1CN(C)[C@H]2Cc3c([nH]c4ccccc34)C(=O)C[C@@H]1[C@@H]2C(=O)OC	0	-	0	17	0	5.2
O=C(CCCCCN1C(=O)c2ccccc2C1=O)Oc1ccc2c3c(c(=O)oc2c1)CCC3	0	-	0	31	215	146
COC(=O)c1ccc(NC(=O)COc2ccc(N(C)S(=O)(=O)c3ccc(C)cc3)cc2)cc1	0	0	0	0	-	-
Cn1c(=O)c2[nH]c(Cc3cccc4ccccc34)nc2n(C)c1=O	-	0	-	0	-	-
Nc1ccc(-c2nc3c(Cl)c(N)ccc3[nH]2)cc1	0	-	0	70.4	70.1	76.8
COc1cc(OC)c(/C=N/n2c(C)nnc2C)c(OC)c1	0	0	0	16	0	0
CNc1ccc2ncc(-c3cccc(C(=O)N(C)C)c3)n2n1	-	-	-	41.9	39.6	41.8
SMILES	proCasp3 act	Neddylation inh	proCasp7 act	proKLK7 act	KLK7 act conf	EDANS interfere	others
Nc1nc(Nc2ccccc2)sc1C(=O)c1ccccc1	0	0	0	0	-	-
O=C(COC(=O)c1cc(Cl)ccc1O)NNC(=O)c1ccccc1F	0	0	0	85.7	137.4	124.0
O=C(NC1CCCCN(Cc2cccc(Cl)c2)C1=O)c1ccc2ccccc2c1 (stereo not given)	-	-	-	0	-	-
COc1ccc2c3c(n(C(=O)OC(C)(C)C)c2c1)C1CC=C(COC(C)=O)CN1CC3 (stereo not given)	-	0	-	18	0	9.5
CCOC(=O)NN1C(=O)c2ccccc2NC1c1ccccc1 (stereo not given)	0	-	0	20	21	24
Cc1cccc(/C=N/NC(=O)c2ccc(NC(=O)c3ccccc3Cl)cc2)n1	0	0	0	0	-	-
COc1ccc(-c2nc3ccccc3nc2-c2ccc(OC)c(OC)c2)cc1OC	0	0	0	0	-	-
c1ccc(Nc2nc3ccccc3n3nnnc23)cc1	0	0	0	20	0	46
CC(C)CC(NC(=O)OCc1ccccc1)C(=O)NCC(=O)NCC(=O)OCc1ccccc1 (stereo not given)	-	-	-	0	-	-
Cc1ccc(-c2cc(C(=O)O)c3cc(Br)ccc3n2)s1	-	0	-	13.7	22.0	26.4
OC(CN(Cc1ccccc1)Cc1ccccc1)c1ccccc1 (stereo not given)	-	0	-	0	-	-
O=C1NC(=S)SC1=Cc1ccccn1	-	0	-	0	-	-
O=C(Nc1ccc(-c2cn3ccsc3n2)cc1)c1ccc(F)c(S(=O)(=O)N2CCOCC2)c1	0	0	0	18	0	6.1
CCOc1ccc(-c2cncc3nccn23)cc1	-	-	-	16.6	33.0	35.6
O=C(COC(=O)c1cc(Cl)ccc1O)Nc1cc(C(F)(F)F)ccc1N1CCOCC1	0	0	0	15.9	22.7	21.8
COc1ccc(S(=O)(=O)NC(=O)C2(C)CCN2C(=O)C(C)(C)c2ccccc2)cc1 (stereo not given)	-	0	-	0	-	-
O=C1CCC(=O)N1c1nc2n(n1)C(c1ccccc1)C=C(c1ccc(Br)cc1)N2 (stereo not given)	0	-	0	30	64	47
CCc1ccc(OC(=O)c2cccnc2)cc1	0	0	0	0	-	-
C[C@]12c3[nH]c4cc(-c5ccco5)ccc4c3CCN1C(=O)[C@@H](CC(=O)NCc1ccco1)C[C@@H]2C(=O)N1CCCCC1	0	-	0	84	45	82
COc1ccc(-c2[nH]ncc2CN(C)Cc2nonc2C)c(OC)c1	0	0	0	0	-	-
COCCCNC(=O)C[C@H]1C[C@H](C(=O)N(C(C)C)C(C)C)[C@@]2(C)c3[nH]c4cc(-c5ccco5)ccc4c3CCN2C1=O	0	-	0	137.1	151.5	146.4
O=C(C1CCN(c2ncnc3c2sc2cccc(F)c23)CC1)N1CCN(Cc2ccccc2)CC1	-	-	-	0	-	-
CCc1ccc(/C=C2\Oc3c(ccc(O)c3CN3CCN(C)CC3)C2=O)cc1	0	0	0	57.7	17.5	36.7
CC(=O)N1CCC2(CC1)CC(=O)c1cc(OCC(=O)NCc3ccco3)ccc1O2	0	-	0	28	48	49
Cc1oc2c(CN3CCCC3)c(O)ccc2c(=O)c1-c1ccccc1	0	-	0	-	-	-
O=c1nc2ccc(Cl)cn2c2ccc(S(=O)(=O)N3CCCCC3)cc12	0	-	0	0	-	-
O=C(COC(=O)c1cc(Br)ccc1O)NNC(=O)c1ccc([N+](=O)[O-])cc1	0	0	0	25.6	39.7	38.1
CNC(C)C#Cc1ccc2c(=O)c3c(OC)cccc3oc2c1 (stereo not given)	0	-	0	-	-	-
Oc1ccc2ccccc2c1C=Nc1ccccc1-c1nc2ccccc2[nH]1	0	-	0	38	0	0
